Measured values taken from ChEMBL document CHEMBL1158389, “Highly twisted adamantyl arotinoids: synthesis, antiproliferative effects and RXR transactivation profiles” (Eur J Med Chem, 2009).
Active and inactive are the calls of the source. The calls are words filed in the database; no cut-off is given here.

Key:
[1] = molecular target: T1, Retinoic acid receptor beta (Homo sapiens) (UniProt P10826); experiment: Inhibition of transactivation activity of Gal4-LBD fused human RARbeta (169 to 448) transfected in atRA-stimulated african green monkey CV1 cells after 6 hrs by Dual-light chemiluminescent assay; format: cell-based; details: CV-1
T1 sequence (whole entry): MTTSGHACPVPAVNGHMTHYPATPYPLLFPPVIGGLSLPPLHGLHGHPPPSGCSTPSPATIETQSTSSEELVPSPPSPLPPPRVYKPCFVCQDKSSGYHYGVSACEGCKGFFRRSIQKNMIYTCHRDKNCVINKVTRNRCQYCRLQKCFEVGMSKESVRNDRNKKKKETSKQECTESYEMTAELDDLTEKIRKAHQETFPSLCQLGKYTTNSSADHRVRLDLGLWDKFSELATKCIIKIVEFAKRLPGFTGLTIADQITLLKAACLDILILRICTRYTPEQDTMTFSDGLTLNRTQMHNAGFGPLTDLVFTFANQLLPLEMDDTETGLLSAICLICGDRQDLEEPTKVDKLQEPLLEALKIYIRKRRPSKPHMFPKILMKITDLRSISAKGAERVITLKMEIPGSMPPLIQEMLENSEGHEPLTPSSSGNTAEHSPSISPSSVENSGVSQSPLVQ
Summary of the method: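 Gal4 DBD (1–147) was fused to hRARα (156–462) or hRARβ (169–448) LBD. CV-1 cells (20,000/well) were co-transfected with 10 ng Gal4-LBD, 100 ng UAS-luciferase and 25 ng β-gal vector. After 16 h the medium was replaced with medium containing 5% charcoal-treated FBS. Cells got atRA plus test compound at 10-, 40- or 200-fold excess (0.2, 0.8, 4 μM) for 6 h. Luciferase and β-galactosidase were read by chemiluminescence.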

[2] = molecular target: T2, Retinoic acid receptor gamma (Homo sapiens) (UniProt P13631); experiment: Inhibition of transactivation activity of Gal4-LBD fused human RARgamma (178 to 454) transfected in atRA-stimulated african green monkey CV1 cells after 20 hrs by Dual-light chemiluminescent assay; details: CV-1
T2 sequence (whole entry): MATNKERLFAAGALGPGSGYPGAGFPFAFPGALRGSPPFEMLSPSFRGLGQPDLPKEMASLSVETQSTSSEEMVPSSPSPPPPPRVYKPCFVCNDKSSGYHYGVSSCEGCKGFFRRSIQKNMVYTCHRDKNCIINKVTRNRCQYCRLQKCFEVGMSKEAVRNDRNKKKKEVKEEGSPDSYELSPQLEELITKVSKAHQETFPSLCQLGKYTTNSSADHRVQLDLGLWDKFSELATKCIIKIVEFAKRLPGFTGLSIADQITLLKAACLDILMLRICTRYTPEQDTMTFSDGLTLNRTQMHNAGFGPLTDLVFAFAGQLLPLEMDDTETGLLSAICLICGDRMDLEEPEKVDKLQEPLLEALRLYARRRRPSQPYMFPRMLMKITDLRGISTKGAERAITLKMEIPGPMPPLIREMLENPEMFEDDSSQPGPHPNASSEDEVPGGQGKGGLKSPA

[3] = molecular target: T3, Retinoic acid receptor RXR-alpha (Mus musculus) (UniProt P28700); experiment: Inhibition of Gal4-LBD fused mouse RXRalpha transactivation in african green monkey CV1 cells at 1 uM after 6 hrs by Dual-light chemiluminescent assay; format: cell-based; details: CV-1
T3 sequence (whole entry): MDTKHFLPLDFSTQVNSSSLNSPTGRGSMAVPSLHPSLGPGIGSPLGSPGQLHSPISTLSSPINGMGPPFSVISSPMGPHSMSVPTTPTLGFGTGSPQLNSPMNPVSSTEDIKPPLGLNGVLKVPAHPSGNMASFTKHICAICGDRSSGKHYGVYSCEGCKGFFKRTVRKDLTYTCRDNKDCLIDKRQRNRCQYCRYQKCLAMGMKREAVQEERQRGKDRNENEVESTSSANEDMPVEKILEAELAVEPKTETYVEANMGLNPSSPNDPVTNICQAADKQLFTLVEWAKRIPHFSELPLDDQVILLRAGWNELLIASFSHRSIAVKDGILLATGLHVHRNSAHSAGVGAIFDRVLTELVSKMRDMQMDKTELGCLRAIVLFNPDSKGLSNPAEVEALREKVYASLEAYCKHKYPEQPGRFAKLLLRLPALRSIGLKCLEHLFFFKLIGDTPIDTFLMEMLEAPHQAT
Summary of the method: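 CV-1 cells (20,000/well) co-transfected with 10 ng Gal4 DBD (residues 1–147)–mRXRα LBD (residues 218–467) vector, 100 ng UAS-luciferase reporter and 25 ng β-galactosidase vector (pCH110). After 16 h, switched to medium with 5% charcoal-treated FBS and treated for 6 h. Cells washed, lysed, and luciferase and β-galactosidase activities read by chemiluminescence.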

PC-3 = experiment: Antiproliferative activity against human PC3 cells at 4 uM after 48 hrs by MTT assay; format: functional
Summary of the method: (§1)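 Epithelial cancer lines came from ATCC and were seeded the day before in complete medium: PC-3, SkOV3 and A549 at 3,000/well; MiaPaCa-2 and BxPC-3 at 4,000; T-47D and MDA-MB-468 at 5,000. Medium was switched to 0.5% FBS just before exposure to 4 μM. Read-out was MTT (4 h, 37 °C), SDS/HCl solubilisation, A595 minus cell-free blank. Growth inhibition was taken versus DMSO (≤0.1% v/v) controls, ≥2 experiments in triplicate.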

SK-OV-3 = experiment: Antiproliferative activity against human SKOV3 cells at 4 uM after 48 hrs by MTT assay; format: functional; summary of the method: as §1
A549 = experiment: Antiproliferative activity against human A549 cells at 4 uM after 72 hrs by MTT assay; format: functional; summary of the method: as §1
MIA PaCa-2 = experiment: Antiproliferative activity against human MIAPaCa2 cells at 4 uM after 48 hrs by MTT assay; format: functional; summary of the method: as §1
BXPC-3 = experiment: Antiproliferative activity against human BxPC3 cells at 4 uM after 48 hrs by MTT assay; format: functional; summary of the method: as §1
T47D = experiment: Antiproliferative activity against human T47D cells at 4 uM after 48 hrs by MTT assay; format: functional; summary of the method: as §1
MDA-MB-468 = experiment: Antiproliferative activity against human MDA-MB-468 cells at 4 uM after 48 hrs by MTT assay; format: functional; summary of the method: as §1
Jurkat = experiment: Induction of apoptosis in human Jurkat T cells assessed as induction of DEVDase activity at 1 uM after 4 hrs by fluorescence assay; format: functional, cell-based
Summary of the method: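 Jurkat cells (40,000/well, 10^6 cells/mL, RPMI with 0.5% FBS) were treated for 4 h; controls got 0.1% DMSO. Lysis was in CE buffer (PIPES pH 7, NP-40, cytochalasin B, protease inhibitors) for 30 min at 4 °C. Lysates were mixed with 2x caspase buffer (HEPES pH 7.4, CHAPS, sucrose) holding 100 μM Ac-DEVD-AFC and incubated at 37 °C for 30 min. AFC was read every 2 min, ex 390/em 510 nm.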

[4] = molecular target: T4, Retinoic acid receptor alpha (Homo sapiens) (UniProt P10276); experiment: Displacement of [3H]9cRA from RARalpha
T4 sequence (whole entry): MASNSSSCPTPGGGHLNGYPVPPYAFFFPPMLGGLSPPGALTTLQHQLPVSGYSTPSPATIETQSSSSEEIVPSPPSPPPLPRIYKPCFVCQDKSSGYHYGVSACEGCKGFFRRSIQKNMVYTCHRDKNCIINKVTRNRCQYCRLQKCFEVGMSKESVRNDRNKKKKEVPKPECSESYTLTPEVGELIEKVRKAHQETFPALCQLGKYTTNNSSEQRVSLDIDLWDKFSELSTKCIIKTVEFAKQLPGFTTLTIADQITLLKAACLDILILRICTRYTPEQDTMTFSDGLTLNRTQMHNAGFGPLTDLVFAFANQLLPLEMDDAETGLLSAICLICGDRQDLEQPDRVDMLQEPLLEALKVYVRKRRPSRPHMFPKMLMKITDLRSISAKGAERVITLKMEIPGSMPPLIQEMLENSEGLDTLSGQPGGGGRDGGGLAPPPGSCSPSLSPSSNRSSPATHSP

[5] = molecular target: T1, Retinoic acid receptor beta (Homo sapiens); experiment: Displacement of [3H]9cRA from RARbeta
[6] = molecular target: T2, Retinoic acid receptor gamma (Homo sapiens); experiment: Displacement of [3H]9cRA from RARgamma
[7] = molecular target: T5, Retinoic acid receptor RXR-alpha (Homo sapiens) (UniProt P19793); experiment: Displacement of [3H]9cRA from RXRalpha
T5 sequence (whole entry): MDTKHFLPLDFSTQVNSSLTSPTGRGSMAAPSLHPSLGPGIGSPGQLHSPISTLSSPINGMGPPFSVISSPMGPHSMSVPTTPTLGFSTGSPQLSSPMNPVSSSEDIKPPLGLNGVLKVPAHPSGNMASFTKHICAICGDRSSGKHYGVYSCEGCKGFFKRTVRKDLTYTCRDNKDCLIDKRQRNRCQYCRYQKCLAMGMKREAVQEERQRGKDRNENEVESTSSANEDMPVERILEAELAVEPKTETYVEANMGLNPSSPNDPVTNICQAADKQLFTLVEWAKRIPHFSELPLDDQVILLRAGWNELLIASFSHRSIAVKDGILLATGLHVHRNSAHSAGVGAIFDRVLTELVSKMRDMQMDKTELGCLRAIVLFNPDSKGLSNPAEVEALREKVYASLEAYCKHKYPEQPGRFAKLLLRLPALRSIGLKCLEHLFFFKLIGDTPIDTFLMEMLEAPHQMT

Which Activity [1] does the source give for `CC1(C)CC=C(C#Cc2ccccc2)c2cc(/C=C/c3ccc(C(=O)O)cc3)ccc21` here?
Its Activity is “Active”.

And the Activity [2]?
Its Activity is “Active”.

How did the Activity [3] turn out when `CCCCCOc1cc2c(cc1-c1cc(/C=C/C(=O)O)ccc1O)C(C)(C)CCC2(C)C` was run?
Its Activity is “Active”.

With `O=C(O)/C=C/c1ccc(-c2ccc(O)c(C34CC5CC(CC(C5)C3)C4)c2)c(Cl)c1` as the compound, how does the Activity (PC-3) read?
The Activity was “Active”.

What about the Activity (SK-OV-3) of the same compound?
Its Activity is “Active”.

And the Activity (A549)?
Its Activity is “Active”.

And the Activity (MIA PaCa-2)?
Its Activity is “Active”.

What about the Activity (BXPC-3) of the same compound?
Its Activity is “Active”.

And the Activity (T47D)?
Its Activity is “Active”.

And the Activity (MDA-MB-468)?
Its Activity is “Active”.

And the Activity (Jurkat)?
The Activity was “Active”.

And the Activity [4]?
The Activity was 31%.

And the Activity [5]?
Its Activity is 17%.

And the Activity [6]?
The Activity was 83%.

What about the Activity [7] of the same compound?
Its Activity is 16%.
